Results on 21 molecules are retold here after ChEMBL document CHEMBL1629485, “Lead identification of conformationally restricted β-lactam type combretastatin analogues: synthesis, antiproliferative activity and tubulin targeting effects” (Eur J Med Chem, 2010).

The subject of test [1] is MCF7. The test can be described thus: Antiproliferative activity against human MCF7 cells expressing estrogen receptor after 72 hrs by MTT assay. Type of test: functional, cell-based. To be noted: MCF7, 72 h.
Test [2] relates to MDA-MB-231. The test can be described thus: Cytotoxicity against estrogen receptor deficient human MDA-MB-231 cells assessed as LDH release at 10 uM. Type of test: functional. The method, boiled down: (§1)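 After compound treatment, LDH was measured with a commercial LDH kit. Result is % cell lysis at 10 μM compound.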
Test [3] concerns MCF7. Description: Cytotoxicity against human MCF7 cells expressing estrogen receptor assessed as LDH release at 10 uM. It is filed as functional. Put shortly:
as §1

In test [4] the test system is MDA-MB-231. The test can be described thus: Antiproliferative activity against estrogen receptor deficient human MDA-MB-231 cells after 72 hrs by MTT assay. Conditions: MDA-MB-231, 72 h. Type of test: functional, cell-based. Put shortly:
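MCF-7 grown in Eagle's MEM with 10% FBS, 2 mM L-glutamine, penicillin/streptomycin and 1% non-essential amino acids; MDA-MB-231 grown in DMEM with 10% FBS, 2 mM L-glutamine and penicillin/streptomycin. Seeded at 2.5 × 10⁴ cells/mL, 24 h at 37 °C. Ethanol-stock compound, 1 nM–100 μM, 72 h, ethanol 1% v/v vehicle. MTT at 1 mg/mL final, 2 h dark, 37 °C, DMSO solubilised. Viability vs untreated control. IC50 is mean of three experiments in triplicate.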

For the molecule `COc1ccc(N2C(=O)CC2c2cc(OC)c(OC)c(OC)c2)cc1O` (configuration not stated), the IC50 with MCF7 [1] was determined as 250 nM; in the test on MDA-MB-231 [4] it was 270 nM. Besides, the values for the Activity with MDA-MB-231 [2] and in the test on MCF7 [3] were 6.6% and 2.3%, respectively.

Regarding `COc1ccc(C2C(C)C(=O)N2c2cc(OC)c(OC)c(OC)c2)cc1O` (configuration not stated), the results for the IC50 in the test with MCF7 [1] and in the test with MDA-MB-231 [4] were 10 nM and 47 nM, respectively. Besides, the Activity was 25% with MDA-MB-231 [2] and 15% with MCF7 [3].

Consider `COc1ccc(C2N(c3cc(OC)c(OC)c(OC)c3)C(=O)C2(C)C)cc1O` (configuration not stated), for which the values for the IC50 with MCF7 [1] and in the test on MDA-MB-231 [4] were 130 nM and 1670 nM, respectively. Moreover, the Activity in the test on MDA-MB-231 [2] is given as 20%; in the test on MCF7 [3] it was 12%.

In the case of `COc1ccc(N2C(=O)C(C)C2c2cc(OC)c(OC)c(OC)c2)cc1O` (configuration not stated), the figures for the IC50 in the test with MCF7 [1] and in the test on MDA-MB-231 [4] were 2960 nM and 13000 nM, respectively. The Activity in the test on MDA-MB-231 [2] came to 0%; in the test with MCF7 [3], 17%.

Regarding `COc1ccc(N2C(=O)C(C)(C)C2c2cc(OC)c(OC)c(OC)c2)cc1O` (configuration not stated), the results for the IC50 in the test on MCF7 [1] and in the test on MDA-MB-231 [4] were 4040 nM and 3190 nM, respectively. The Activity was 12.1% in the test on MDA-MB-231 [2] and 11.5% in the test on MCF7 [3].

Take `COc1cc(N2C(=O)CC2c2ccc(F)cc2)cc(OC)c1OC` (configuration not stated): the IC50 in the test on MCF7 [1] and in the test with MDA-MB-231 [4] was 26000 nM throughout. The Activity came out at 6.3% in the test on MDA-MB-231 [2] and 0% in the test on MCF7 [3].

Turning to `COc1cc(OC)c(C2CC(=O)N2c2cc(OC)c(OC)c(OC)c2)cc1OC` (configuration not stated), the IC50 with MCF7 [1] was determined as 63700 nM; in the test with MDA-MB-231 [4], 38500 nM. For the same molecule, the Activity in the test with MDA-MB-231 [2] is 0%; with MCF7 [3], 2.2%.

Turning to `COc1ccc(C2CC(=O)N2c2cc(OC)c(OC)c(OC)c2)cc1` (configuration not stated), the figures for the half-inhibitory concentration (IC50) in the test with MCF7 [1] and in the test with MDA-MB-231 [4] were 39 nM and 210 nM, respectively. Also, the Activity is given as 1.1% in the test with MDA-MB-231 [2] and 1.5% in the test on MCF7 [3].

Turning to `COc1ccc(C2C(C)C(=O)N2c2cc(OC)c(OC)c(OC)c2)cc1` (configuration not stated), the IC50 stood at 47 nM in the test with MCF7 [1] and 127 nM in the test on MDA-MB-231 [4]. Besides, the figures for the Activity with MDA-MB-231 [2] and in the test on MCF7 [3] were 4.5% and 5.7%, respectively.

As for `COc1ccc(C2N(c3cc(OC)c(OC)c(OC)c3)C(=O)C2(C)C)cc1` (configuration not stated), the IC50 with MCF7 [1] came out at 265 nM; in the test with MDA-MB-231 [4] it was 1150 nM. Also, the results for the Activity with MDA-MB-231 [2] and with MCF7 [3] were 16% and 12%, respectively.

As for `COc1cc(C2CC(=O)N2c2cc(OC)c(OC)c(OC)c2)cc(OC)c1OC` (configuration not stated), the figures for the IC50 in the test on MCF7 [1] and with MDA-MB-231 [4] were 168000 nM and 94400 nM, respectively. The Activity amounted to 0% in the test on MDA-MB-231 [2] and 1.9% with MCF7 [3].

For the molecule `COc1cc(N2C(=O)CC2c2ccc(OC)c(OC)c2OC)cc(OC)c1OC` (configuration not stated), the IC50 came to 310 nM in the test with MCF7 [1] and 2830 nM in the test on MDA-MB-231 [4]. The figures for the Activity in the test with MDA-MB-231 [2] and in the test with MCF7 [3] were 9% and 8%, respectively.

With `COc1ccc(C2CC(=O)N2c2cc(OC)c(OC)c(OC)c2)cc1OC` (configuration not stated), the IC50 in the test with MCF7 [1] is 1640 nM; in the test on MDA-MB-231 [4] it was 970 nM. Moreover, the Activity with MDA-MB-231 [2] was found to be 15%; with MCF7 [3] it was 5%.

Take `COc1ccc(C2C(C)C(=O)N2c2cc(OC)c(OC)c(OC)c2)cc1OC` (configuration not stated): the concentration for half-maximal inhibition (IC50) in the test with MCF7 [1] is 2960 nM; in the test on MDA-MB-231 [4] it was 8840 nM. In addition, the Activity is on record as 6.1% in the test on MDA-MB-231 [2] and 7.5% in the test with MCF7 [3].

On to `COc1ccc(C2N(c3cc(OC)c(OC)c(OC)c3)C(=O)C2(C)C)cc1OC` (configuration not stated), for which the values for the IC50 in the test on MCF7 [1] and in the test on MDA-MB-231 [4] were 344 nM and 1460 nM, respectively. In addition, the Activity in the test with MDA-MB-231 [2] is 12%; in the test on MCF7 [3] it was 14%.

Consider `COc1cc(N2C(=O)CC2c2cccs2)cc(OC)c1OC` (configuration not stated), for which the 50% inhibitory concentration (IC50) in the test on MCF7 [1] came to 21600 nM; in the test on MDA-MB-231 [4], 34500 nM. Besides, the Activity in the test on MDA-MB-231 [2] came out at 15%; in the test with MCF7 [3] it was 20%.

Take `COc1ccc2cc(C3CC(=O)N3c3cc(OC)c(OC)c(OC)c3)ccc2c1` (configuration not stated): the IC50 in the test on MCF7 [1] stood at 1510 nM; in the test with MDA-MB-231 [4], 13200 nM. The Activity stood at 18% with MDA-MB-231 [2] and 13.5% in the test on MCF7 [3].

For the molecule `COc1ccc(C2CC(=S)N2c2cc(OC)c(OC)c(OC)c2)cc1` (configuration not stated), the values for the IC50 with MCF7 [1] and in the test on MDA-MB-231 [4] were 1120 nM and 4500 nM, respectively. The Activity in the test on MDA-MB-231 [2] stood at 3%; with MCF7 [3], 16%.

As for `COc1ccc(C2C(C)C(=S)N2c2cc(OC)c(OC)c(OC)c2)cc1` (configuration not stated), the IC50 with MCF7 [1] worked out at 890 nM; in the test with MDA-MB-231 [4] it was 9260 nM. In addition, the Activity with MDA-MB-231 [2] is 5.1%; in the test on MCF7 [3], 3.2%.

With `COc1ccc(C2N(c3cc(OC)c(OC)c(OC)c3)C(=S)C2(C)C)cc1` (configuration not stated), the IC50 in the test on MCF7 [1] turned out to be 350 nM; in the test with MDA-MB-231 [4] it was 1330 nM. The values for the Activity in the test with MDA-MB-231 [2] and in the test on MCF7 [3] were 8% and 5.5%, respectively.

On to `COc1ccc(/C=C\c2cc(OC)c(OC)c(OC)c2)cc1O` [COMBRETASTATIN A4], for which the Activity in the test with MDA-MB-231 [2] came to 4.3%; with MCF7 [3], 5.6%.
